Measurements from ChEMBL document CHEMBL4732114, “Design and structural optimization of novel 2H-benzo[h]chromene derivatives that target AcrB and reverse bacterial multidrug resistance” (Eur J Med Chem, 2021).
≈ marks a conversion by molar mass, not a printed value. Calls of active or inactive are those of the source. No cut-off for these calls is given here.

How the values were obtained:
[1] = molecular target: T1, Multidrug efflux pump subunit AcrB (Escherichia coli (strain K12)) (UniProt P31224); assay: Inhibition of AcrB in multidrug-resistant Escherichia coli BW25113 assessed as potentiation of levofloxacin-induced antibacterial activity by measuring levofloxacin MIC at 16 ug/ml by checkerboard titration method (reference value: 0.06 ug/ml); conditions: dose 16.0 µg/ml
T1 sequence (whole entry): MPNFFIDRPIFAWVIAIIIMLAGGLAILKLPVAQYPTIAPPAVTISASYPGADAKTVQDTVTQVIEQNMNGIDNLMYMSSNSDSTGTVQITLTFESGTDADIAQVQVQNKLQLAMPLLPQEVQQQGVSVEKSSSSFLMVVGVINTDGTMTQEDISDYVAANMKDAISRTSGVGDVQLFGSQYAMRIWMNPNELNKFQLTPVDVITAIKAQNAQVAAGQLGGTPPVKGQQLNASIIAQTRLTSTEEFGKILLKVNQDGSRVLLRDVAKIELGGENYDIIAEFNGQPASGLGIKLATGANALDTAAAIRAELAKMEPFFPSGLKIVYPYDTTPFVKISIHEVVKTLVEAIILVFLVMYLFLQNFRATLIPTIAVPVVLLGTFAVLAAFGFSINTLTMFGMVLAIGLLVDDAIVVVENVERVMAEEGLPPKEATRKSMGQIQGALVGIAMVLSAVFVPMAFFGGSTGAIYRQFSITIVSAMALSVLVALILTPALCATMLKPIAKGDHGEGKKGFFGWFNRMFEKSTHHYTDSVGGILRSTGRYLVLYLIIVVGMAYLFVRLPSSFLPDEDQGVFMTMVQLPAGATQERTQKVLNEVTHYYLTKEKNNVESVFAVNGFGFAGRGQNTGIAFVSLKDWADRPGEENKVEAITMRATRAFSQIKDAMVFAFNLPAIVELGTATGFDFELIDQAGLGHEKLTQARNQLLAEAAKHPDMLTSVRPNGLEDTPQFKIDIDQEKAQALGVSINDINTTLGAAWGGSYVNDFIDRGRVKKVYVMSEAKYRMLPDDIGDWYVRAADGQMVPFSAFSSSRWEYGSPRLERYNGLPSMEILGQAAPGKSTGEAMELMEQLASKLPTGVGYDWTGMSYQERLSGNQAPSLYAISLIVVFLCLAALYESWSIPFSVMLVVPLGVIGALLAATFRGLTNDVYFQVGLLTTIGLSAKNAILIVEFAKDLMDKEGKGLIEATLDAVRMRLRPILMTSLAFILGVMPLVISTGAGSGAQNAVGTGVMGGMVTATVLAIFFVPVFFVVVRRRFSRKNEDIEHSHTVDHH

[2] = molecular target: T1, Multidrug efflux pump subunit AcrB (Escherichia coli (strain K12)); assay: Inhibition of AcrB in multidrug-resistant Escherichia coli BW25113 assessed as potentiation of levofloxacin-induced antibacterial activity by measuring levofloxacin MIC at 8 ug/ml by checkerboard titration method (reference value: 0.06 ug/ml); conditions: dose 8.0 µg/ml
Cell membrane [3] = assay: Induction of inner membrane permeabilization in wild type Escherichia coli BW25113 assessed as perturbation of proton motive force at 32 ug/ml measured after 10 mins in presence of CCCP and glucose by Di0C2(3) probe based fluorescence assay; conditions: escherichia coli bw25113, 10 min, dose 32 µg/ml
Procedure, shortened: (§1)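 Cell suspensions were left untreated or exposed to 8-128 µg/mL compound for 10 min. DiOC₂(3) was then added and fluorescence followed to a plateau. Cells were re-energized with 0.5% glucose, and the rise in fluorescence was read as membrane-potential build-up. CCCP was added last to dissipate the potential.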

[4] = molecular target: T1, Multidrug efflux pump subunit AcrB (Escherichia coli (strain K12)); assay: Inhibition of AcrB in multidrug-resistant Escherichia coli BW25113 assessed as potentiation of erythromycin-induced antibacterial activity by measuring erythromycin MIC at 64 ug/ml by checkerboard titration method (reference value: 64 ug/ml); conditions: dose 64.0 µg/ml
[5] = molecular target: T1, Multidrug efflux pump subunit AcrB (Escherichia coli (strain K12)); assay: Inhibition of AcrB in multidrug-resistant Escherichia coli BW25113 assessed as potentiation of chloramphenicol-induced antibacterial activity by measuring chloramphenicol MIC at 128 ug/ml by checkerboard titration method (reference value: 8 ug/ml); conditions: dose 128.0 µg/ml
[6] = molecular target: T1, Multidrug efflux pump subunit AcrB (Escherichia coli (strain K12)); assay: Inhibition of AcrB in multidrug-resistant Escherichia coli BW25113 assessed as potentiation of levofloxacin-induced antibacterial activity by measuring levofloxacin MIC at 64 ug/ml by checkerboard titration method (reference value: 0.06 ug/ml); conditions: dose 64.0 µg/ml
[7] = Toxicity in multidrug-resistant Escherichia coli BW25113 harboring AcrB deletion mutant assessed as growth inhibition by two-fold broth dilution method
[8] = molecular target: T1, Multidrug efflux pump subunit AcrB (Escherichia coli (strain K12)); assay: Inhibition of AcrB in multidrug-resistant Escherichia coli BW25113 assessed as potentiation of erythromycin-induced antibacterial activity by measuring erythromycin MIC at 32 ug/ml by checkerboard titration method (reference value: 64 ug/ml); conditions: dose 32.0 µg/ml
[9] = molecular target: T1, Multidrug efflux pump subunit AcrB (Escherichia coli (strain K12)); assay: Inhibition of AcrB in multidrug-resistant Escherichia coli BW25113 assessed as potentiation of chloramphenicol-induced antibacterial activity by measuring chloramphenicol MIC at 32 ug/ml by checkerboard titration method (reference value: 8 ug/ml); conditions: dose 32.0 µg/ml
[10] = molecular target: T1, Multidrug efflux pump subunit AcrB (Escherichia coli (strain K12)); conditions: Escherichia coli BW25113; dose 32.0 µg/ml
Cell membrane [11] = assay: Induction of inner membrane permeabilization in wild type Escherichia coli BW25113 assessed as perturbation of proton motive force at 128 ug/ml measured after 10 mins in presence of CCCP and glucose by Di0C2(3) probe based fluorescence assay; conditions: escherichia coli bw25113, 10 min, dose 128 µg/ml; procedure, shortened: as §1
[12] = molecular target: T1, Multidrug efflux pump subunit AcrB (Escherichia coli (strain K12)); conditions: Escherichia coli BW25113; dose 8.0 µg/ml
[13] = molecular target: T1, Multidrug efflux pump subunit AcrB (Escherichia coli (strain K12)); assay: Inhibition of AcrB in multidrug-resistant Escherichia coli BW25113 assessed as potentiation of erythromycin-induced antibacterial activity by measuring erythromycin MIC at 8 ug/ml by checkerboard titration method (reference value: 64 ug/ml); conditions: dose 8.0 µg/ml
[14] = molecular target: T1, Multidrug efflux pump subunit AcrB (Escherichia coli (strain K12)); assay: Inhibition of AcrB in multidrug-resistant Escherichia coli BW25113 assessed as potentiation of chloramphenicol-induced antibacterial activity by measuring chloramphenicol MIC at 64 ug/ml by checkerboard titration method (reference value: 8 ug/ml); conditions: dose 64.0 µg/ml
[15] = molecular target: T1, Multidrug efflux pump subunit AcrB (Escherichia coli (strain K12)); conditions: Escherichia coli BW25113; dose 64.0 µg/ml
[16] = molecular target: T1, Multidrug efflux pump subunit AcrB (Escherichia coli (strain K12)); assay: Inhibition of AcrB in Escherichia coli BW25113 assessed as reduction in glucose-induced nile red efflux at 50 uM preincubated for 15 mins followed by nile red addition and incubated for 3 hrs in shaker in presence of CCCP by fluorimetric analysis; conditions: time 3.25 hrs
Procedure, shortened: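 Wild-type and AcrB-deleted cells were preloaded with Nile Red, with or without compound. Fluorescence was recorded, and efflux was triggered at 100 s with 0.2% glucose. Traces were compared with the deletion-strain level. Triplicate experiments used different cell batches.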

COc1cccc(COc2cccc3c4c(c(C(=O)O)cc23)CCC(C)(C)O4)c1
MIC [1]: 0.06 µg/mL
MIC [2]: 0.06 µg/mL
Activity (Cell membrane [3]): Not Active
MIC [4]: 32 µg/mL
MIC [5]: 4 µg/mL
MIC [6]: 0.06 µg/mL
MIC [7]: > 128 µg/mL
MIC [8]: 32 µg/mL
MIC [9]: 8 µg/mL
MIC [10]: 16 µg/mL (≈ 40.8 µM)
Activity (Cell membrane [11]): Not Active
MIC [12]: 16 µg/mL (≈ 40.8 µM)
MIC [13]: 64 µg/mL
MIC [14]: 4 µg/mL
MIC [15]: 16 µg/mL (≈ 40.8 µM)

CC1(C)CCc2c(-c3nnco3)cc3c(OCc4ccc(C#N)cc4)cccc3c2O1
MIC [1]: 0.06 µg/mL
MIC [2]: 0.06 µg/mL
MIC [4]: 64 µg/mL
MIC [5]: 2 µg/mL
MIC [6]: 0.06 µg/mL
MIC [7]: > 128 µg/mL
MIC [8]: 64 µg/mL
MIC [9]: 4 µg/mL
MIC [10]: 16 µg/mL (≈ 38.9 µM)
inhibition [16]: Active
Activity (Cell membrane [11]): Not Active
MIC [12]: 16 µg/mL (≈ 38.9 µM)
MIC [13]: 64 µg/mL
MIC [14]: 4 µg/mL
MIC [15]: 16 µg/mL (≈ 38.9 µM)

Cc1ccccc1COc1cccc2c3c(c(-c4nnco4)cc12)CCC(C)(C)O3
MIC [1]: 0.06 µg/mL
MIC [2]: 0.06 µg/mL
Activity (Cell membrane [3]): Not Active
MIC [4]: 32 µg/mL
MIC [5]: 8 µg/mL
MIC [6]: 0.06 µg/mL
MIC [7]: > 128 µg/mL
MIC [8]: 32 µg/mL
MIC [9]: 8 µg/mL
MIC [10]: 16 µg/mL (≈ 40 µM)
MIC [12]: 16 µg/mL (≈ 40 µM)
MIC [13]: 64 µg/mL
MIC [14]: 8 µg/mL
MIC [15]: 16 µg/mL (≈ 40 µM)

CC1(C)CCc2c(C(=O)N3CCOCC3)cc3c(OCc4ccc(C(F)(F)F)cc4)cccc3c2O1
MIC [1]: 0.06 µg/mL
MIC [2]: 0.06 µg/mL
MIC [4]: 16 µg/mL
MIC [5]: 4 µg/mL
MIC [6]: 0.06 µg/mL
MIC [7]: > 128 µg/mL
MIC [8]: 64 µg/mL
MIC [9]: 8 µg/mL
MIC [10]: 16 µg/mL (≈ 32 µM)
inhibition [16]: Active
MIC [12]: 16 µg/mL (≈ 32 µM)
MIC [13]: 64 µg/mL
MIC [14]: 8 µg/mL
MIC [15]: 16 µg/mL (≈ 32 µM)

COc1cccc(COc2cccc3c4c(c(C(=O)N5CCOCC5)cc23)CCC(C)(C)O4)c1
MIC [1]: 0.06 µg/mL
MIC [2]: 0.06 µg/mL
Activity (Cell membrane [3]): Not Active
MIC [4]: 32 µg/mL
MIC [5]: 2 µg/mL
MIC [6]: 0.06 µg/mL
MIC [7]: > 128 µg/mL
MIC [8]: 32 µg/mL
MIC [9]: 4 µg/mL
MIC [10]: 16 µg/mL (≈ 34.7 µM)
inhibition [16]: Active
MIC [12]: 16 µg/mL (≈ 34.7 µM)
MIC [13]: 64 µg/mL
MIC [14]: 4 µg/mL
MIC [15]: 16 µg/mL (≈ 34.7 µM)

CC1(C)CCc2c(-c3nnco3)cc3c(OCc4ccccc4)cccc3c2O1
MIC [1]: 0.06 µg/mL
MIC [2]: 0.06 µg/mL
Activity (Cell membrane [3]): Not Active
MIC [4]: 32 µg/mL
MIC [5]: 2 µg/mL
MIC [6]: 0.06 µg/mL
MIC [7]: > 128 µg/mL
MIC [8]: 32 µg/mL
MIC [9]: 4 µg/mL
MIC [10]: 16 µg/mL (≈ 41.4 µM)
MIC [12]: 16 µg/mL (≈ 41.4 µM)
MIC [13]: 64 µg/mL
MIC [14]: 4 µg/mL
MIC [15]: 16 µg/mL (≈ 41.4 µM)

Cc1ccc(COc2cccc3c4c(c(-c5nnco5)cc23)CCC(C)(C)O4)cc1
MIC [1]: 0.03 µg/mL
MIC [2]: 0.03 µg/mL
Activity (Cell membrane [3]): Not Active
MIC [4]: 16 µg/mL
MIC [5]: 2 µg/mL
MIC [6]: 0.03 µg/mL
MIC [7]: > 128 µg/mL
MIC [8]: 32 µg/mL
MIC [9]: 8 µg/mL
MIC [10]: 16 µg/mL (≈ 40 µM)
Activity (Cell membrane [11]): Not Active
MIC [12]: 16 µg/mL (≈ 40 µM)
MIC [13]: 32 µg/mL
MIC [14]: 8 µg/mL
MIC [15]: 16 µg/mL (≈ 40 µM)

C=CC(=O)Nc1ccc(COc2cccc3c4c(c(Cn5cnnn5)cc23)CCC(C)(C)O4)cc1
MIC [1]: 0.06 µg/mL
MIC [2]: 0.06 µg/mL
MIC [4]: 32 µg/mL
MIC [5]: 4 µg/mL
MIC [6]: 0.06 µg/mL
MIC [7]: > 128 µg/mL
MIC [8]: 32 µg/mL
MIC [9]: 4 µg/mL
MIC [10]: 16 µg/mL (≈ 34.1 µM)
inhibition [16]: Active
Activity (Cell membrane [11]): Not Active
MIC [12]: 16 µg/mL (≈ 34.1 µM)
MIC [13]: 64 µg/mL
MIC [14]: 4 µg/mL
MIC [15]: 16 µg/mL (≈ 34.1 µM)
